We go through 14 compounds from ChEMBL document CHEMBL1134630, “Synthesis, DNA cross-linking activity, and cytotoxicity of dimeric mitomycins” (J Med Chem, 2001).

Converted amounts (≈) assume the structure as drawn.

Assay [1] deals with A549. Kind of assay: in vitro anticancer activity against cultured A549 human tumor(lung) cell line. The assay is classed as functional, cell-based. In short, it runs like this:
(§1)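 Human tumour cell lines grown in RPMI-1640 with 25 mM HEPES, 2% NaHCO3, 10% fetal bovine serum and 100 μg/mL kanamycin at 37 °C under 5% CO2. Cells had 3 days of continuous compound exposure in 96-well plates. Fixed with 10% TCA and stained with 0.4% sulforhodamine B; dye dissolved in 20 mM Tris pH 8.0 and read at 562 nm. Treatments run in duplicate. IC50 interpolated from fitted dose-response curves.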

Assay [2] relates to KB. Kind of assay: in vitro anticancer activity against cultured KB(epidermoid) human tumor cell line. Type of assay: functional, cell-based. In short, it runs like this:
as §1

The test system of assay [3] is U-87 MG. Kind of assay: in vitro anticancer activity against cultured U87MG (glioblastoma) human tumor cell line. The assay is classed as functional, cell-based, U-87MG ATCC. In short, it runs like this:
as §1

A short description of assay [4]: Mean IC50 for all seven tumor cell lines was determined. Type of assay: functional. An outline of the steps: as §1
In a further assay the test system is MCF7. Kind of assay: in vitro inhibition of tumor cell growth in cultured MCF-7 human tumor cell line. The assay is classed as functional, cell-based. An outline of the steps:
as §1

Another assay concerns PC-3. Kind of assay: in vitro inhibition of tumor cell growth in cultured PC-3 human tumor cell line. The assay is classed as functional, cell-based. An outline of the steps: as §1
Another assay relates to HepG2. Kind of assay: in vitro inhibition of tumor cell growth in cultured HepG2 human tumor cell line. Type of assay: functional, cell-based. An outline of the steps: as §1
A further assay concerns HCT-8. Kind of assay: in vitro inhibition of tumor cell growth in cultured HCT-8 human tumor cell line. Type of assay: functional, cell-based. In short, it runs like this: as §1
In assay [5] the test system is U-87 MG. Kind of assay: in vitro inhibition of tumor cell growth in cultured U87MG human tumor cell line. Type of assay: functional, cell-based, U-87MG ATCC. An outline of the steps: as §1
The test system of assay [6] is KB. Kind of assay: in vitro inhibition of tumor cell growth in cultured KB human tumor cell line. The assay is classed as functional, cell-based. In short, it runs like this:
as §1

In assay [7] the test system is A549. Kind of assay: in vitro inhibition of tumor cell growth in cultured A549 human tumor cell line. Type of assay: functional, cell-based. In short, it runs like this:
as §1

A word on the IC50: it is the concentration that gives 50% inhibition. Consider `CO[C@@]12[C@H](COC(N)=O)C3=C(C(=O)C(C)=C(N)C3=O)N1C[C@H]1[C@@H]2N1C(=O)CCCC(=O)N1[C@H]2[C@@H]1CN1C3=C(C(=O)C(N)=C(C)C3=O)[C@@H](COC(N)=O)[C@@]21OC`, for which the IC50 is 0.67 µg/mL (≈ 0.876 µM) with A549 [1], more than 1 µg/mL with KB [2] and more than 1 µg/mL with U-87 MG [3].
`CO[C@@]12[C@H](COC(N)=O)C3=C(C(=O)C(C)=C(N)C3=O)N1C[C@@H]1N[C@@H]12` [MITOMYCIN]: the Mean IC50 in assay [4] was found to be 0.63 µg/mL. Besides, the concentration for half-maximal inhibition (IC50) in the assay with MCF7 was found to be 0.45 µg/mL (≈ 1.35 µM); in the assay on A549 [1], 0.08 µg/mL (≈ 0.239 µM); in the assay with KB [2], 0.1 µg/mL (≈ 0.299 µM); in the assay on U-87 MG [3] it was 0.97 µg/mL (≈ 2.9 µM); in the assay on PC-3, 1.55 µg/mL (≈ 4.64 µM); in the assay on HepG2, 0.36 µg/mL (≈ 1.08 µM). In addition, in the assay with HCT-8, the half-inhibitory concentration (IC50) worked out at 0.15 µg/mL (≈ 0.449 µM).
As to `CO[C@@]12[C@H](COC(N)=O)C3=C(C(=O)C(C)=C(NCc4ccc(CNC5=C(C)C(=O)C6=C(C5=O)[C@@H](COC(N)=O)[C@@]5(OC)[C@H]7NC7CN65)cc4)C3=O)N1CC1N[C@@H]12` (stereo partly specified), the half-maximal inhibitory concentration (IC50) with A549 [1], with KB [2] and in the assay on U-87 MG [3] was more than 1 µg/mL in each case.
Take `CO[C@@]12[C@H](COC(N)=O)C3=C(C(=O)C(C)=C(N)C3=O)N1C[C@H]1[C@@H]2N1C(=O)CCCCCC(=O)N1[C@H]2[C@@H]1CN1C3=C(C(=O)C(N)=C(C)C3=O)[C@@H](COC(N)=O)[C@@]21OC`: the IC50 is 0.68 µg/mL (≈ 0.858 µM) in the assay on A549 [1], more than 1 µg/mL in the assay with KB [2] and more than 1 µg/mL in the assay on U-87 MG [3].
Turning to `CO[C@@]12[C@H](COC(N)=O)C3=C(C(=O)C(C)=C(NCCCNCCCNC4=C(C)C(=O)C5=C(C4=O)[C@@H](COC(N)=O)[C@@]4(OC)[C@H]6NC6CN54)C3=O)N1CC1N[C@@H]12` (stereo partly specified), the half-maximal inhibitory concentration (IC50) with A549 [1], in the assay on KB [2] and with U-87 MG [3] was more than 1 µg/mL throughout.
The compound `CO[C@@]12[C@H](COC(N)=O)C3=C(C(=O)C(C)=C(Nc4ccc(Oc5ccc(NC6=C(C)C(=O)C7=C(C6=O)[C@@H](COC(N)=O)[C@@]6(OC)[C@H]8NC8CN76)cc5)cc4)C3=O)N1CC1N[C@@H]12` (stereo partly specified) returned a Mean IC50 in [4] of 0.11 µg/mL. The 50% inhibitory concentration (IC50) amounted to 0.14 µg/mL (≈ 0.168 µM) with MCF7; 0.062 µg/mL (≈ 0.0743 µM) with A549 [1]; 0.064 µg/mL (≈ 0.0767 µM) with KB [2]; 0.32 µg/mL (≈ 0.383 µM) in the assay with U-87 MG [3]; 0.08 µg/mL (≈ 0.0958 µM) in the assay on PC-3; 0.05 µg/mL (≈ 0.0599 µM) in the assay with HepG2. Further, the IC50 in the assay on HCT-8 is 0.06 µg/mL (≈ 0.0719 µM).
Take `CO[C@@]12[C@H](COC(N)=O)C3=C(C(=O)C(C)=C(N)C3=O)N1C[C@H]1[C@@H]2N1C(=O)CCC(=O)N1[C@@H]2CN3C4=C(C(=O)C(N)=C(C)C4=O)[C@H](COC(N)=O)[C@]3(OC)[C@@H]21`: the IC50 with A549 [1] was 0.67 µg/mL (≈ 0.892 µM); in the assay on KB [2], more than 1 µg/mL; in the assay with U-87 MG [3], more than 1 µg/mL.
In assay [4], `CO[C@@]12[C@H](COC(N)=O)C3=C(C(=O)C(C)=C(Nc4ccc(CCc5ccc(NC6=C(C)C(=O)C7=C(C6=O)[C@@H](COC(N)=O)[C@@]6(OC)[C@H]8NC8CN76)cc5)cc4)C3=O)N1CC1N[C@@H]12` (stereo partly specified) had a Mean IC50 of 0.2 µg/mL. For the same compound, the half-maximal inhibitory concentration (IC50) is 0.21 µg/mL (≈ 0.248 µM) in the assay on MCF7; 0.095 µg/mL (≈ 0.112 µM) in the assay on A549 [1]; 0.215 µg/mL (≈ 0.254 µM) in the assay with KB [2]; 0.51 µg/mL (≈ 0.602 µM) in the assay with U-87 MG [3]; 0.2 µg/mL (≈ 0.236 µM) with PC-3; 0.16 µg/mL (≈ 0.189 µM) in the assay with HepG2. Further, the 50% inhibitory concentration (IC50) in the assay with HCT-8 was 0.11 µg/mL (≈ 0.13 µM).
For the compound `CO[C@@]12[C@H](COC(N)=O)C3=C(C(=O)C(C)=C(NCCNCCNC4=C(C)C(=O)C5=C(C4=O)[C@@H](COC(N)=O)[C@@]4(OC)[C@H]6NC6CN54)C3=O)N1CC1N[C@@H]12` (stereo partly specified), the 50% inhibitory concentration (IC50) was more than 1 µg/mL with A549 [1], 0.98 µg/mL (≈ 1.33 µM) in the assay with KB [2] and more than 1 µg/mL with U-87 MG [3].
Take `CO[C@@]12[C@H](COC(N)=O)C3=C(C(=O)C(C)=C(NCCOCCNC4=C(C)C(=O)C5=C(C4=O)[C@@H](COC(N)=O)[C@@]4(OC)[C@H]6NC6CN54)C3=O)N1CC1N[C@@H]12` (stereo partly specified): the IC50 in the assay on A549 [1] and with U-87 MG [3] was more than 10 µg/mL throughout.
As to `CO[C@@]12[C@H](COC(N)=O)C3=C(C(=O)C(C)=C(N)C3=O)N1C[C@H]1[C@@H]2N1C(=O)CCCCC(=O)N1[C@@H]2CN3C4=C(C(=O)C(N)=C(C)C4=O)[C@H](COC(N)=O)[C@]3(OC)[C@@H]21`, the IC50 in the assay with A549 [1] is 0.76 µg/mL (≈ 0.976 µM); in the assay with KB [2], more than 1 µg/mL; in the assay on U-87 MG [3] it was more than 1 µg/mL.
For the compound `CO[C@@]12[C@H](COC(N)=O)C3=C(C(=O)C(C)=C(Nc4ccccc4)C3=O)N1C[C@@H]1N[C@@H]12`, the Mean IC50 in assay [4] is 0.09 µg/mL. The concentration for half-maximal inhibition (IC50) amounted to 0.06 µg/mL (≈ 0.146 µM) in the assay on MCF7; 0.26 µg/mL (≈ 0.633 µM) with U-87 MG [5]; 0.11 µg/mL (≈ 0.268 µM) with PC-3; 0.13 µg/mL (≈ 0.317 µM) in the assay on KB [6]; 0.05 µg/mL (≈ 0.122 µM) in the assay on HepG2; 0.02 µg/mL (≈ 0.0487 µM) with A549 [7]. It took 0.004 µg/mL (≈ 0.00975 µM) to reach half-maximal inhibition in the assay on HCT-8 (IC50).
Consider `COC1=C(C)C(=O)C2=C(C1=O)[C@@H](COC(N)=O)[C@@]1(OC)[C@H]3N[C@H]3CN21` [MITOMYCIN A], for which the Mean IC50 in [4] turned out to be 0.014 µg/mL. The IC50 in the assay with MCF7 turned out to be 0.045 µg/mL (≈ 0.129 µM); with A549 [1], 0.006 µg/mL (≈ 0.0172 µM); in the assay on KB [2] it was 0.008 µg/mL (≈ 0.0229 µM); in the assay with U-87 MG [3] it was 0.009 µg/mL (≈ 0.0258 µM); with PC-3 it was 0.02 µg/mL (≈ 0.0573 µM); with HepG2, 0.008 µg/mL (≈ 0.0229 µM). This compound displayed an IC50 with HCT-8 of 0.006 µg/mL (≈ 0.0172 µM).
In the case of `CO[C@@]12[C@H](COC(N)=O)C3=C(C(=O)C(C)=C(NCCCOCCCNC4=C(C)C(=O)C5=C(C4=O)[C@@H](COC(N)=O)[C@@]4(OC)[C@H]6NC6CN54)C3=O)N1CC1N[C@@H]12` (stereo partly specified), the IC50 with A549 [1] was more than 10 µg/mL; with KB [2], more than 1 µg/mL; with U-87 MG [3] it was more than 1 µg/mL.
